# Source: PubChem
# HKDC1 inhibitor = HKDC1 (human) hexokinase inhibition | Q2TB90 | recombinant HKDC1, G6PDH/diaphorase resazurin coupled fluorescence | inhibition, % at 20 µM | 340,000 tested, 0.16% active;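 active = inhibition above about 35% when tested at 20 µM, limit read from the data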;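 note: plate controls were DMSO wells with enzyme for no effect and DMSO wells lacking enzyme for full effect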
#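 Assay system – recombinant HKDC1 (HK5) hexokinase enzyme, produced in-house · Input – HKDC1 at 5 µg/mL · Reagent – glucose plus 1 mM ATP as hexokinase substrates · Timing – 90 min reaction incubation at room temperature, dark · Measured by – G6PDH/diaphorase-coupled fluorescence, 1 mM NADP, 100 µM resazurin, 525/613 nm · Benchmarks – DMSO-enzyme wells negative, buffer-substituted wells positive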
# Scp-1 inhibitor = Scp-1 (human) phosphatase inhibition; Q9GZU7; Recombinant Scp1, phosphopeptide, malachite green phosphate absorbance; inhibition, % at 20 µM; 340,000 tested, 0.88% active; AID 493091;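 active = inhibition above about 50% at 20 µM, limit read from the data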;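 note: plate controls were DMSO wells with enzyme for no effect and wells lacking enzyme for full effect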
#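 Test system: SCP-1 catalytic domain; Buffer or medium: Acidic Tris acetate buffer with magnesium and detergent; Also added: Phosphorylated 17-residue peptide substrate; Compound: single 20 µM dose, 1% DMSO; Schedule: enzyme reaction 45 min at room temperature, colour 5 min, stabilisation 30 min; Signal: Phosphate-binding colour reagent, absorbance read at 630 nm.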
# STEP block = blocks human striatal-enriched tyrosine phosphatase | P54829 | recombinant STEP, OMFP fluorogenic substrate, fluorescence | inhibition, % at 20 µM | 360,000 tested, 0.25% active;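 active = inhibition at 20 µM, scaled per plate between control wells, above about 37%, limit read from the data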;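 note: 0% = DMSO with enzyme and substrate and 100% = substrate only without enzyme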
#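 Material: STEP (striatal-enriched tyrosine phosphatase) enzyme, cell-free | Medium: 50 mM Bis-Tris pH 6.0 with 2.5 mM DTT and 0.005% Tween 20 | Read-out: Percent inhibition scaled to no-enzyme and uninhibited-enzyme controls, plate-pattern corrected | Signal: Fluorescence read at 480 nm ex / 540 nm em | Times: 20 min reaction, room temperature, in the dark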
# DNMT1 block = blocks human DNA methyltransferase DNMT1; AID 588458; 360,000 tested, 0.83% active; P26358; DNMT1 molecular beacon, Hinp1I cleavage, fluorescence; inhibition (reported as % activation of signal), % at 10 µM; in the data active = inhibition above about 50%
# Target sequence (P26358 504-1616 limits assumed): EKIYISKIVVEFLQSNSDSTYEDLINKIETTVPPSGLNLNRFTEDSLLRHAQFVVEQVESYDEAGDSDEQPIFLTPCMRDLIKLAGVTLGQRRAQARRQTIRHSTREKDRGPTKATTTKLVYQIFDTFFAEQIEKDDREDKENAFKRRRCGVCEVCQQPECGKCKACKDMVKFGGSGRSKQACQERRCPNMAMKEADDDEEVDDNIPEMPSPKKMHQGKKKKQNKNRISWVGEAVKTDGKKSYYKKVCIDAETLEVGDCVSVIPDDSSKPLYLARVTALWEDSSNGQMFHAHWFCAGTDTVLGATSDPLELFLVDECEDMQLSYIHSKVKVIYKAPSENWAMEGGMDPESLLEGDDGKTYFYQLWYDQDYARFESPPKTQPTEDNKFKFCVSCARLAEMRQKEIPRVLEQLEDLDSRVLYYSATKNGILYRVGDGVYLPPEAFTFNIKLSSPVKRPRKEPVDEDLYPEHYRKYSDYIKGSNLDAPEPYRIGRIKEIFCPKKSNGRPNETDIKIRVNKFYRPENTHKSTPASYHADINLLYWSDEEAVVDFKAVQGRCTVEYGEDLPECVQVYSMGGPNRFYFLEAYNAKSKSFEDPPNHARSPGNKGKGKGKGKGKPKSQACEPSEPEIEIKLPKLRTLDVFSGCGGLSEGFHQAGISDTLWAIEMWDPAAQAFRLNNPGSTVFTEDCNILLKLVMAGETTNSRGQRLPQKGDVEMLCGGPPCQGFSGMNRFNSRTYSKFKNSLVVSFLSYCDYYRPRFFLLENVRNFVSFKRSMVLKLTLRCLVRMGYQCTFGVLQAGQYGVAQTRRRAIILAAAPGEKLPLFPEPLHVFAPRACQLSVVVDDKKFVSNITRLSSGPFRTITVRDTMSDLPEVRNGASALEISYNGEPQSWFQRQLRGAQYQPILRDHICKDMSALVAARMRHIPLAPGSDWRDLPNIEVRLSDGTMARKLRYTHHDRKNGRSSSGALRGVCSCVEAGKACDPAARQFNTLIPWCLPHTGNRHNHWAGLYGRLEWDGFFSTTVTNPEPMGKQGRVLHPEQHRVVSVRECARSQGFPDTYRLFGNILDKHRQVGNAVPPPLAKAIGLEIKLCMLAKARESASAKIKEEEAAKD
# SUMO1 PPI mod = SUMO1-SIM interaction modulation | P63165 | SUMO1 binding to a labelled peptide, TR-FRET, 1 h | inhibition, % at 20 µM | 360,000 tested, 0.33% active | AID 602429; in the data active = inhibition above about 37%
# LMPTP inh = blocks human LMPTP phosphatase; inhibition, % at 20 µM; recombinant LMPTP-A, OMFP fluorogenic substrate, fluorescence intensity; P24666; 360,000 tested, 0.22% active; AID 651560;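 active = compounds that cut the enzyme signal by at least half of the control window in the single-dose screen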;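 note: plate controls were DMSO wells with enzyme plus substrate for no effect and substrate without enzyme for full effect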
#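 Test system: LMPTP-A phosphatase enzyme; input: 0.625 nM LMPTP-A final; reagent: OMFP substrate, 400 µM final; compound dosing: 20 µM single dose, 3% DMSO; incubation: 50 min dark incubation at room temperature; measured by: endpoint fluorescence intensity from OMFP dephosphorylation; measure: % inhibition relative to no-enzyme and uninhibited control wells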
# DNMT1 interf DR = beacon fluorescence artifact, dose response counter-screen. shares compounds with DNMT1 block. molecular beacon fluorescence, spectral interference counter-screen. IC50, µM. 200 tested, under 10 active. AID 602382; call rule not given here
# DNMT1 inh conf = DNMT1 inhibition confirmation, single concentration. shares compounds with DNMT1 block. DNMT1 molecular beacon HinP1I cleavage, fluorescence. inhibition, % at 10 µM. 2,300 tested, 8% active;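 active = average inhibition of at least 30% in the single-concentration confirmation test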
# Beacon interf = counter-screen for DNMT1 inhibitors: spectral interference; shares compounds with DNMT1 block; DNMT1 molecular beacon spectral interference counterscreen, fluorescence 485/520; activation (fluorescence interference), % at 10 µM; 2,300 tested, 1% active; AID 602387;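 active = activation of at least 30% at 10 µM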;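 note: DNMT1 catalytic domain with a HinP1I cleavage step and a FAM/dabcyl DNA beacon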
# * = called active by the depositor; nt = no result shown. Only some compounds are listed: those with a hit (about 1.8% of all), similar ones and a draw of the others.
SMILES,HKDC1 inhibitor,Scp-1 inhibitor,STEP block,DNMT1 block,SUMO1 PPI mod,LMPTP inh,DNMT1 inh conf,Beacon interf,others
Cc1cc2nc(-c3ccc(NC(=O)C(C)C)cc3)oc2cc1C,-7,-7,-4,63*,-1,0,4,1,
Cc1[nH]c2ccccc2c1/C=C/c1cc[n+](C)cc1,-1,34,-4,8,-85,6,nt,nt,
COc1ccc(-c2noc(N3CCC(C(=O)Nc4cccc(OC)c4)CC3)n2)cc1,3,-19,-3,-1,3,0,nt,nt,
O=C(NC1CCC(CC2CCC(NC(=O)C(Cl)Cl)CC2)CC1)C(Cl)Cl (stereo not drawn),-7,-5,4,63*,-7,8,1,-2,
CC(C)C(CCNC(=O)CC(Cc1ccccc1)c1ccco1)c1ccco1 (stereo not drawn),5,-7,3,61*,0,1,1,-1,
C=CCSc1nnc(NC(=O)CSc2nc3ccccc3[nH]2)s1,12,23,5,21,6,1,nt,nt,
Cc1cccc(-c2nnc3n2N=C(c2ccc(Br)cc2)CS3)c1,-3,39,nt,nt,nt,nt,nt,nt,
CCOc1ccc(OCCC(=O)Nc2ccc(F)cc2C)cc1,1,-5,2,2,-5,0,nt,nt,
C#CCOCCOCCOCCNc1nc(N2CCN(C(=O)CCCCCCCCCCNC(=O)[C@H](CCCCN)n3cc(C)nn3)CC2)nc(N2CCN(C(=O)CCCCCCCCCCNC(=O)[C@H](CCCN=C(N)N)n3cc(C[C@@H](C)CC)nn3)CC2)n1,1,38,nt,nt,nt,nt,nt,nt,
CC1(OC(=O)C2CCCC2)C(=O)C=C2C=C(c3ccsc3)N(Cc3ccco3)C=C2C1=O (stereo not drawn),26,7,1,62*,-3,5,-1,-1,
COc1ccccc1CCc1nnc(N)s1,1,1,3,81*,5,-2,1,2,
CCOC(=O)c1oc2cc(O)ccc2c(=O)c1-c1ccccc1OC,-3,-8,2,-2,-4,-1,nt,nt,
CN(C)CCN(C(=O)/C=C/c1cccs1)c1nc2c(F)cc(F)cc2s1,-2,1,-4,58*,1,0,3,2,
Cc1c(=O)n(OCc2ccccc2F)c2ccccc2[n+]1[O-],-3,-10,-3,84*,-19,1,3,1,
NC(=S)N1N=C(c2ccccc2)CC1=O,1,2,0,-12,-1,-1,nt,nt,
CCN(C(=O)COC(=O)c1nccnc1N)c1cccc2ccccc12,-16,-12,-3,61*,-17,-1,3,3,
COc1ccc(/C=N/Nc2cc(N3CCCC3)nc(N3CCCC3)n2)cc1,4,-4,7,58*,3,23,1,-10,
Cc1cc(C(=O)N/N=C/c2ccc(-c3cccc([N+](=O)[O-])c3)o2)n[nH]1,1,-8,-2,13,-16,1,nt,nt,
O=C1NC(=O)C2(N1)C(=O)c1cccc3cccc2c13 (stereo not drawn),nt,nt,-1,92*,-16,-3,49*,70*,
O=C(N[C@@H](Cc1ccccc1)C(=O)NC1CC1)c1ccc(Cl)cc1,-6,-3,-1,3,-2,0,nt,nt,
O=C(O)C1=CC[C@@H](c2ccc(Cl)cc2)N(S(=O)(=O)c2ccc(Cl)cc2)C1,0,-5,4,0,5,0,nt,nt,
COc1cccc(NC(=O)CSc2nnc(-c3ccco3)c(-c3ccco3)n2)c1,13,66*,9,87*,26,3,2,0,
Cc1ccc(S(=O)(=O)N(C)c2ccc(OC(C)C(=O)N(C)c3ccccc3)cc2)cc1 (stereo not drawn),7,-10,1,79*,-2,1,0,4,
COc1cc2cc(Oc3ccc4ccc(=O)oc4c3)c(=O)oc2cc1O[C@@H]1O[C@H](CO)[C@@H](O)[C@H](O)[C@H]1O,-5,24,1,105*,4,2,61*,-1,DNMT1 interf DR=>99
CN(Cc1ccc(C(C)(C)C)cc1)C(=O)Cc1ccc(S(=O)(=O)N2CCOCC2)s1,-5,-13,2,71*,1,1,3,3,
SMILES,HKDC1 inhibitor,Scp-1 inhibitor,STEP block,DNMT1 block,SUMO1 PPI mod,LMPTP inh,DNMT1 inh conf,Beacon interf,others
CC(Sc1nnc(N)s1)C(=O)Nc1ccc2c(c1)OCO2 (stereo not drawn),2,5,-3,-3,5,1,nt,nt,
Cc1ccc(OCCn2ncc3ccccc3c2=O)c(C)c1,-5,-13,-1,51*,2,0,5,7,
CC(=O)Nc1cc(-c2ccccc2N(C)C)cn2c(-c3ccc(S(C)(=O)=O)cc3)cnc12,nt,nt,-22,189*,-24,2,5,12,
O=C(COC(=O)c1ccccc1F)NC(=O)NC1CCCC1,-5,3,0,4,-5,0,nt,nt,
Cc1cc2c3c([nH]c2cc1S(=O)(=O)NCc1ccc(CN2CCCCCC2)o1)CCCC3=O,-1,13,-3,-5,7,5,nt,nt,
COC(=O)CN1C(=O)S/C(=C/c2ccc(N3CCCCC3)o2)C1=O,9,0,-58,67*,-130,2,70*,52*,
O=C(Cc1ccsc1)NCc1ccccc1F,-6,-8,1,2,3,-1,nt,nt,
COc1ccc(-c2nn(CCC(=O)O)cc2/C=C/C(=O)O)cc1[N+](=O)[O-],-10,-4,-3,2,-12,-3,nt,nt,
O=C(O)c1cccc(N2C(=O)c3cc([N+](=O)[O-])cc4cc([N+](=O)[O-])cc(c34)C2=O)c1,19,69*,32,85*,29,6,18,-1,
CSCC[C@H](NC(=O)COc1ccc(Cl)cc1)c1nc2ccccc2[nH]1,6,-3,-1,-5,0,0,nt,nt,
O=C(COC(=O)c1ccccc1O)Nc1ncc(Cl)cc1Cl,8,25,0,64*,24,1,12,4,
Cc1ccc(N(C)S(=O)(=O)c2nnc(NC(=O)c3ccco3)s2)cc1,8,-2,-1,5,0,-1,nt,nt,
COC(=O)c1sc(N2C(=O)c3oc4ccccc4c(=O)c3C2c2cccs2)nc1C (stereo not drawn),-4,1,-3,60*,-11,-2,2,-3,
O=C(O)CCN1C(=O)/C(=C\c2cccc(OCc3ccccc3)c2)SC1=S,13,25,5,1,14,2,nt,nt,
COc1ccc2c(Cl)c(C(=O)NCCc3ccc(S(N)(=O)=O)cc3)sc2c1,1,-12,-4,-1,-1,-2,nt,nt,
